This is an account of results in ChEMBL document CHEMBL1136168, “Novel 3-O-acyl mesquitol analogues as free-radical scavengers and enzyme inhibitors: synthesis, biological evaluation and structure-activity relationship” (Bioorg Med Chem Lett, 2003).

pIC50: −log10 of the molar value.

A short description of assay [1]: Free radical scavenging assessed as ABTS (2,2'-azinobis-(3-ethyl benz) thiazoline-6-sulfonic acid) color change. The method in brief:
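ABTS radical cation made by reacting 7 mM ABTS diammonium salt with 2.45 mM potassium persulfate overnight in the dark at room temp, then diluted in PBS pH 7.4 to A734 about 0.70. Sample added to diluted ABTS, A734 read within 1 min. Triplicates with blanks and controls. SC50 by linear regression from at least five concentrations.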

Assay [2] in a line: Free radical scavenging assessed as DPPH color reduction. The method in brief:
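DMSO sample mixed in microplate with 0.1 M Tris-HCl pH 7.4 and 0.5 mM DPPH in absolute ethanol. Incubated 20 min in the dark, A517 read. Scavenging taken as % decolorization versus solvent control. SC50 by linear regression from at least five concentrations in triplicate.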

For assay [3], the target named is T1, Xanthine dehydrogenase/oxidase (Homo sapiens, UniProt P47989). Put plainly: Inhibition of Xanthine oxidase. The assay is classed as single protein. The method in brief:
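DMSO sample preincubated 15 min with xanthine oxidase (1 u/mL stock) in […] phosphate buffer pH 7.5. Started with 0.15 mM xanthine, run 30 min at 29 °C, stopped with 1 N HCl, A290 read. Triplicates; % inhibition versus solvent control; IC50 by linear regression.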

Assay [4] in a line: Inhibition of yeast Alpha-glucosidase. Also on record: species or system Saccharomyces cerevisiae. The method in brief:
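Yeast α-glucosidase (0.74 u/mL) in 100 mM phosphate pH 7.0 with BSA and 0.20% sodium azide. DMSO sample incubated with enzyme 5 min, A405 zero read. Substrate added, 10 min at 26–28 °C, A405 re-read; increase used for % inhibition. Triplicates; IC50 by linear regression.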

Assay [5] addresses T1, Xanthine dehydrogenase/oxidase. In words: Inhibitory concentration against Xanthine oxidase; Not active at 50 ug/mL concentration. The assay is classed as single protein. The procedure, abridged:
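DMSO sample preincubated 15 min with xanthine oxidase (1 u/mL stock) in […] phosphate buffer pH 7.5. Started with 0.15 mM xanthine, run 30 min at 29 °C, stopped with 1 N HCl, A290 read. Compound blanks had HCl added before enzyme. Triplicates; % inhibition versus solvent control; IC50 by linear regression.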

T1 sequence (P47989 whole entry): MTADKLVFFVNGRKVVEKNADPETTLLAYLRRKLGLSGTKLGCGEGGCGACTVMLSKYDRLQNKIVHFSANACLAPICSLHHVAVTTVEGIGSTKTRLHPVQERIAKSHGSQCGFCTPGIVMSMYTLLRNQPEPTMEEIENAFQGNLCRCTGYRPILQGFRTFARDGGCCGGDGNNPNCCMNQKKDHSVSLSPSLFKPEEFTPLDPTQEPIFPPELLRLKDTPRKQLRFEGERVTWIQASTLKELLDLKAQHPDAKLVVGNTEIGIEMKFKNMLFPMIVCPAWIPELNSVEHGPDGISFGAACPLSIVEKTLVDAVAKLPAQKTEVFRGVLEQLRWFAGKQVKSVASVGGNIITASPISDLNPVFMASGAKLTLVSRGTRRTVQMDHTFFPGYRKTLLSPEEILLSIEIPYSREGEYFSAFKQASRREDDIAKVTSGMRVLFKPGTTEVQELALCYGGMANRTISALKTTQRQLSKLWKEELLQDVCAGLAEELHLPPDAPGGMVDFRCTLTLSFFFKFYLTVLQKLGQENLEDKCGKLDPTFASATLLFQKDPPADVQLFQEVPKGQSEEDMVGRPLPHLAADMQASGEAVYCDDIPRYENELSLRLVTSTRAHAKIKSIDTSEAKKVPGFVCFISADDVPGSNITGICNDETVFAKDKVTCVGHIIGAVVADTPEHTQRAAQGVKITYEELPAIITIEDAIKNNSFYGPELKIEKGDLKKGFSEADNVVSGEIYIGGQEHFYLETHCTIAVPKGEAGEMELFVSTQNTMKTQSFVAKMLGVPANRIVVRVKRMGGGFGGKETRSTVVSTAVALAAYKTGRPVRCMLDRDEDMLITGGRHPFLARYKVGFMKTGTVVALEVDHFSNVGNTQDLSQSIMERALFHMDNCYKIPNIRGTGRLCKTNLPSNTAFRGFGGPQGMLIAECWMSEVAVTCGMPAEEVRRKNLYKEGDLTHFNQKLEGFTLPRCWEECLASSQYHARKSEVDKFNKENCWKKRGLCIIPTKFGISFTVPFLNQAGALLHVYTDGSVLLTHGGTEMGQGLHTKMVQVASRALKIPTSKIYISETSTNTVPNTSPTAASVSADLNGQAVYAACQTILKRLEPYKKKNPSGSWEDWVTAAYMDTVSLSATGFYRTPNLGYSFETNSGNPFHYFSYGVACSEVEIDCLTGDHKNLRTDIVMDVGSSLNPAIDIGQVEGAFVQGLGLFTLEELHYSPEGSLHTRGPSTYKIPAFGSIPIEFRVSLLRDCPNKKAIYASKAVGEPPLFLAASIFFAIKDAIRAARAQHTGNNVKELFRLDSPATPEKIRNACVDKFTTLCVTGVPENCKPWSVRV

Turning to `CC(=O)O[C@@H]1Cc2ccc(O)c(O)c2O[C@H]1c1ccc(O)c(O)c1`, the figures for the SC50 in assay [1] and in assay [2] were 13 µM and 7.15 µM, respectively. The pIC50 (commonly −log10 of the IC50, conventionally taken in molar units) in assay [3] was 3.82; in assay [4], 4.33.
With `O=C(O[C@@H]1Cc2ccc(O)c(O)c2O[C@H]1c1ccc(O)c(O)c1)c1ccccc1Cl`, the SC50 in assay [2] was 7.97 µM. Further, in assay [5], the IC50 entry is on record as “Not Active”. In assay [4], this molecule showed a pIC50 of 4.36.
The like results for `Oc1cc(O)c2c(c1)O[C@H](c1ccc(O)c(O)c1)[C@H](O)C2` [(-)-EPICATECHIN] were, in that order, 13.5 µM, “Not Active” and 3.75.
For the molecule `Oc1ccc([C@@H]2Oc3c(ccc(O)c3O)C[C@H]2O)cc1O`, the values for the SC50 in assay [1] and in assay [2] were 14.6 µM and 6.72 µM, respectively. In assay [5], the IC50 entry is listed as “Not Active”. Also, the pIC50 in assay [4] is 4.08.
Regarding `OC[C@H]1NC[C@H](O)[C@@H](O)[C@@H]1O` [DUVOGLUSTAT], the pIC50 in assay [4] is 4.30.
In the case of `CCCCCCCCCCCCCCCCCC(=O)O[C@@H]1Cc2ccc(O)c(O)c2O[C@H]1c1ccc(O)c(O)c1`, the SC50 in assay [1] was 17.8 µM; in assay [2] it was 9.43 µM. Besides, the pIC50 in assay [3] was 3.81; in assay [4], 4.26.
As for `O=C(O[C@@H]1Cc2ccc(O)c(O)c2O[C@H]1c1ccc(O)c(O)c1)c1ccccc1`, in assay [2], the SC50 is 11.5 µM. The IC50 result in assay [5] is reported as “Not Active”. In addition, the pIC50 in assay [4] was 4.11.
Take `CCCCCCCCCCCCCCCC(=O)O[C@@H]1Cc2ccc(O)c(O)c2O[C@H]1c1ccc(O)c(O)c1`: the figures for the SC50 in assay [1] and in assay [2] were 10.1 µM and 5.17 µM, respectively. In addition, the pIC50 in assay [3] is 4.02; in assay [4], 5.02.
The matching figures for `CCCCCCCCCCCCCC(=O)O[C@@H]1Cc2ccc(O)c(O)c2O[C@H]1c1ccc(O)c(O)c1`: 11.3 µM, 7.51 µM, 3.99 and 4.90.
Regarding `COc1ccc(C(=O)O[C@@H]2Cc3ccc(O)c(O)c3O[C@H]2c2ccc(O)c(O)c2)cc1`, the SC50 in assay [2] is 6.72 µM. In addition, the IC50 result in assay [5] is recorded as “Not Active”. In assay [4], this molecule gave a pIC50 of 4.17.
For the molecule `CCCC(=O)O[C@@H]1Cc2ccc(O)c(O)c2O[C@H]1c1ccc(O)c(O)c1`, the SC50 in assay [1] stood at 14.1 µM; in assay [2], 8.89 µM. For the same molecule, the pIC50 was 3.86 in assay [3] and 4.34 in assay [4].
Take `O=C(O[C@@H]1Cc2ccc(O)c(O)c2O[C@H]1c1ccc(O)c(O)c1)c1ccc(F)cc1`: the SC50 in assay [2] was 8.99 µM. For the same molecule, the IC50 result in assay [5] is “Not Active”. This molecule showed a pIC50 in assay [4] of 4.48.
On to `CCCCCCCCCC(=O)O[C@@H]1Cc2ccc(O)c(O)c2O[C@H]1c1ccc(O)c(O)c1`, for which the SC50 in assay [1] stood at 17.5 µM; in assay [2], 6.07 µM. The figures for the pIC50 in assay [3] and in assay [4] were 3.95 and 4.87, respectively.
In the case of `CCCCCC(=O)O[C@@H]1Cc2ccc(O)c(O)c2O[C@H]1c1ccc(O)c(O)c1`, the SC50 in assay [1] is 14.4 µM; in assay [2], 6.68 µM. Besides, the pIC50 in assay [3] was 3.89; in assay [4], 4.31.
Regarding `CC(C)(Sc1cc(C(C)(C)C)c(O)c(C(C)(C)C)c1)Sc1cc(C(C)(C)C)c(O)c(C(C)(C)C)c1`, the SC50 in assay [2] is 21.7 µM.
`Cc1c(C)c2c(c(C)c1O)CCC(C)(C(=O)O)O2` (stereo unspecified): the SC50 was 1.82 µM in assay [1] and 15.9 µM in assay [2].
